Assay results published in ChEMBL document CHEMBL4251719, “Drimane Sesquiterpenoids Noncompetitively Inhibit Human α4β2 Nicotinic Acetylcholine Receptors with Higher Potency Compared to Human α3β4 and α7 Subtypes” (J Nat Prod, 2018).
Activity calls are given as the source filed them. The rule behind the calls is not given here.

How the values were obtained:
Type in all cases: cell-based
[1] = target: T1, Neuronal acetylcholine receptor; alpha3/beta4 (Homo sapiens, UniProt P30926+P32297); experiment: Agonist activity at human alpha3beta4 nAChR expressed in HEK293 cells assessed as increase in calcium influx at 100 uM measured for 78 secs by Fluo-4-AM dye based FLIPR assay
T1 sequence (P30926 whole entry): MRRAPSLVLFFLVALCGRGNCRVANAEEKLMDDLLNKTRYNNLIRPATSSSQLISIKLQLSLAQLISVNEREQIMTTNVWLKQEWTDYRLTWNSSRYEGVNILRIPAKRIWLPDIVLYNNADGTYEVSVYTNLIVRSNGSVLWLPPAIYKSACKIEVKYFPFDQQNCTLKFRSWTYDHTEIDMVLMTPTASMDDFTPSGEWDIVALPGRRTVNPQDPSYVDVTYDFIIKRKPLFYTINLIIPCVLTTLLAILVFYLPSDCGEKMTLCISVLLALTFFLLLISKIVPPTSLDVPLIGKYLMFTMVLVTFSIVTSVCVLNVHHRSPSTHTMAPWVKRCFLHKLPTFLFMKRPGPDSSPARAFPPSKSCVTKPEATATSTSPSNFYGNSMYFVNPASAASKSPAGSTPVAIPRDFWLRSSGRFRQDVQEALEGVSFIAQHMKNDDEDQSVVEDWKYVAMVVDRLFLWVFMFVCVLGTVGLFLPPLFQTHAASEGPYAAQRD
T1 sequence (P32297 whole entry): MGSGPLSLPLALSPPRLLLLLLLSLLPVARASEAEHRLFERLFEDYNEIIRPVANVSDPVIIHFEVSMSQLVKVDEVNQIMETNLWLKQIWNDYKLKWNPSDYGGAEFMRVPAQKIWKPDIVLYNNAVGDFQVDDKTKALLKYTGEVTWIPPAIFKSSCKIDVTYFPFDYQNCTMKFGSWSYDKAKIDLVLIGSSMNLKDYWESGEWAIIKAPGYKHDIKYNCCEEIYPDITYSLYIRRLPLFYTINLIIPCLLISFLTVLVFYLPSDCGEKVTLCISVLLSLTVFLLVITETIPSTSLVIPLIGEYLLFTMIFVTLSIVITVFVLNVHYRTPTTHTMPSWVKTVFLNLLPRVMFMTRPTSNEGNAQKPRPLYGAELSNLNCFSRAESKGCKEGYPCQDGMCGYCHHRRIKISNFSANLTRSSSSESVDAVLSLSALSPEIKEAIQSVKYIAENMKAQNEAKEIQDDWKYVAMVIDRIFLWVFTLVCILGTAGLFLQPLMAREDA
Outline: (§1)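 Cells seeded 5 × 10^4/well 72 h before, 37 °C, 5% CO2; medium switched to HBSS (pH 7.4)/1% FBS 16–24 h before assay. Loaded 1 h at 37 °C with Fluo-4 plus 2.5 mM probenecid. Compound added alone on FLIPR, fluorescence (ex 488/em 510 nm) recorded 78 s; response normalized to maximal (±)-epibatidine response.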

[2] = target: T2, Neuronal acetylcholine receptor subunit alpha-7 (Homo sapiens, UniProt P36544); experiment: Agonist activity at human alpha7 nAChR expressed in rat GH3 cells assessed as increase in calcium influx at 100 uM measured for 78 secs by Fluo-4-AM dye based FLIPR assay; outline: as §1
T2 sequence (P36544 whole entry): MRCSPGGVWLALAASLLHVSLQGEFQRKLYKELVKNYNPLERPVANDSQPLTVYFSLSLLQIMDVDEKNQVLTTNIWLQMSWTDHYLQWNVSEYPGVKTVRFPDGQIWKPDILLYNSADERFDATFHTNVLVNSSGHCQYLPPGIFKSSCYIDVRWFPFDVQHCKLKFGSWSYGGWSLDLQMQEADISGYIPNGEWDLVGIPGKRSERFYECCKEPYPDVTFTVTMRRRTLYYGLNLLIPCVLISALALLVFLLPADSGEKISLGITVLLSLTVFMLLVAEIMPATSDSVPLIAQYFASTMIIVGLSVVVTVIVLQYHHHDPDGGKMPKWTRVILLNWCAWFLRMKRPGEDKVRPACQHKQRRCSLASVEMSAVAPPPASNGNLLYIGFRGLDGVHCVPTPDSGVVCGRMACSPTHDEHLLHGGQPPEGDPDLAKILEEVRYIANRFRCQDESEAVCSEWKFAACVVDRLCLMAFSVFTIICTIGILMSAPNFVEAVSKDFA

[3] = target: T3, Neuronal acetylcholine receptor; alpha4/beta2 (Homo sapiens, UniProt P17787+P43681); experiment: Agonist activity at human alpha4beta2 nAChR expressed in HEK293 cells assessed as increase in calcium influx at 100 uM measured for 78 secs by Fluo-4-AM dye based FLIPR assay; outline: as §1
T3 sequence (P17787 whole entry): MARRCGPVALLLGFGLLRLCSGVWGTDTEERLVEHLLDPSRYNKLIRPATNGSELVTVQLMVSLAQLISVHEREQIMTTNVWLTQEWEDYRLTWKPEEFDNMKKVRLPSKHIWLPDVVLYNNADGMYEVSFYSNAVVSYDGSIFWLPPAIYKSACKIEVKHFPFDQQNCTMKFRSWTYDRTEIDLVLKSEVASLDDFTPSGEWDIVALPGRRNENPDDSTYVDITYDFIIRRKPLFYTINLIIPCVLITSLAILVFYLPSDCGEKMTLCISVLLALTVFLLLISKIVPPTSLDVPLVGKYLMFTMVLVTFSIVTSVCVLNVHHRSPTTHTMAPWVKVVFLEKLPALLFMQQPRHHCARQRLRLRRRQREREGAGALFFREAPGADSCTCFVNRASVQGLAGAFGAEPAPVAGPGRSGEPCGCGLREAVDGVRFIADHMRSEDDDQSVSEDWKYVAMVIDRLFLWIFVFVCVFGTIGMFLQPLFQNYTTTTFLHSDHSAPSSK
T3 sequence (P43681 whole entry): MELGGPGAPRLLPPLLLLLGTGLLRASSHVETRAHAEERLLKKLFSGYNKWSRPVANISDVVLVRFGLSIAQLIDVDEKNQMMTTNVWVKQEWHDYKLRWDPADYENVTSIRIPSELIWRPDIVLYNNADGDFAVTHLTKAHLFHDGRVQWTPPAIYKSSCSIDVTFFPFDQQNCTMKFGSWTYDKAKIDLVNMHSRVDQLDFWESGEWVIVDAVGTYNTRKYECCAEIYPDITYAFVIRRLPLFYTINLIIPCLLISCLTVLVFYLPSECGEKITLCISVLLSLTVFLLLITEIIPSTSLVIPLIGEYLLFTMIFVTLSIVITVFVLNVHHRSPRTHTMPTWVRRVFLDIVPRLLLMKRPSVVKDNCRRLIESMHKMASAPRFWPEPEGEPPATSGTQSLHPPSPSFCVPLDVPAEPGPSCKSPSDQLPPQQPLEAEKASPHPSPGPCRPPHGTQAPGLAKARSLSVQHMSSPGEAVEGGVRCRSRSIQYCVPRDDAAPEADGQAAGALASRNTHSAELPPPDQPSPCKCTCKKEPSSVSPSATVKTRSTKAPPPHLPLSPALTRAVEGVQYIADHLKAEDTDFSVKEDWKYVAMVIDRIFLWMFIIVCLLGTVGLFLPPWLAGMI

[4] = target: T3, Neuronal acetylcholine receptor; alpha4/beta2; experiment: Antagonist activity at human alpha4beta2 nAChR expressed in HEK293 cells assessed as inhibition of (+/-)-epibatidine-induced calcium influx at 1 uM preincubated for 5 mins followed by (+/-)-epibatidine addition measured for 78 secs by Fluo-4-AM dye based FLIPR assay
Outline: (§2)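 Fluo-4-loaded cells (1 h, 37 °C, 2.5 mM probenecid) washed twice in HBSS/1% FBS, then preincubated 5 min with test ligand at various concentrations. 0.1 μM (±)-epibatidine added on FLIPR after 5-reading baseline; fluorescence (ex 488/em 510 nm) recorded 78 s. Response normalized to maximal epibatidine response; IC50 and nH from nonlinear least-squares curve fits; SD, n = 3.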

[5] = target: T2, Neuronal acetylcholine receptor subunit alpha-7; experiment: Antagonist activity at human alpha7 nAChR expressed in HEK293 cells assessed as inhibition of (+/-)-epibatidine-induced calcium influx preincubated for 5 mins followed by (+/-)-epibatidine addition measured for 78 secs by Fluo-4-AM dye based FLIPR assay; settings: in the assay text read “GH3” for “HEK293”; outline: as §2
[6] = target: T3, Neuronal acetylcholine receptor; alpha4/beta2; experiment: Antagonist activity at human alpha4beta2 nAChR expressed in HEK293 cells assessed as inhibition of (+/-)-epibatidine-induced calcium influx preincubated for 5 mins followed by (+/-)-epibatidine addition measured for 78 secs by Fluo-4-AM dye based FLIPR assay; outline: as §2
[7] = target: T1, Neuronal acetylcholine receptor; alpha3/beta4; experiment: Antagonist activity at human alpha3beta4 nAChR expressed in HEK293 cells assessed as inhibition of (+/-)-epibatidine-induced calcium influx preincubated for 5 mins followed by (+/-)-epibatidine addition measured for 78 secs by Fluo-4-AM dye based FLIPR assay; outline: as §2
[8] = target: T3, Neuronal acetylcholine receptor; alpha4/beta2; experiment: Antagonist activity at human alpha4beta2 nAChR expressed in HEK293 cells assessed as inhibition of (+/-)-epibatidine-induced calcium influx up to 100 uM preincubated for 5 mins followed by (+/-)-epibatidine addition measured for 78 secs by Fluo-4-AM dye based FLIPR assay; outline: as §2
[9] = target: T3, Neuronal acetylcholine receptor; alpha4/beta2; experiment: Non-competitive inhibition of human alpha4beta2 nAChR expressed in HEK293 cells assessed as inhibition of (+/-)-epibatidine-induced calcium influx preincubated for 5 mins followed by (+/-)-epibatidine addition measured for 78 secs by Fluo-4-AM dye based FLIPR assay
Outline: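 (±)-Epibatidine concentration–response curves measured on hα4β2 HEK293 cells without drimane or after 5 min preincubation with 0.3, 1.0 and 3.0 μM; Fluo-4 Ca2+ fluorescence on FLIPR, 78 s recording; n = 3.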

[10] = target: T3, Neuronal acetylcholine receptor; alpha4/beta2; experiment: Antagonist activity at human alpha4beta2 nAChR expressed in HEK293 cells assessed as inhibition of (+/-)-epibatidine-induced calcium influx at 10 to 100 uM preincubated for 5 mins followed by (+/-)-epibatidine addition measured for 78 secs by Fluo-4-AM dye based FLIPR assay relative to control; outline: as §2

| SMILES | Activity [1] | Activity [2] | Activity [3] | inhibition [4] | IC50 [5] | IC50 ([6]; read-out: IC50) | IC50 [7] | inhibition [9] | inhibition [10] | inhibition [8] | IC50 ([6]; hek293) |
| --- | --- | --- | --- | --- | --- | --- | --- | --- | --- | --- | --- |
| Clc1ccc(C2C[C@@H]3CCC2N3)cn1 (stereo partly drawn) | inactive | inactive | inactive | Active | – | – | – | – | – | – | – |
| CC1(C)CCC[C@]2(C)[C@H]3COC(=O)C3=CC[C@@H]12 [CINNAMOLIDE] | inactive | inactive | inactive | Active | 4.64 µM | 1.57 µM | 2.62 µM | – | – | – | – |
| CC1(C)CCC[C@]2(C)[C@@H]3C(=CC[C@@H]12)C(=O)O[C@H]3O [DENDOCARBIN A] | inactive | inactive | inactive | – | > 100 µM | – | > 100 µM | – | – | inactive | Not Active |

Continued, in another order:

| Activity [1] | Activity [2] | Activity [3] | inhibition [4] | IC50 [5] | IC50 ([6]; read-out: IC50) | IC50 [7] | inhibition [9] | inhibition [10] | SMILES | inhibition [8] | IC50 ([6]; hek293) |
| --- | --- | --- | --- | --- | --- | --- | --- | --- | --- | --- | --- |
| inactive | inactive | inactive | – | 13.8 µM | 0.97 µM | 1.78 µM | Active | 100% | CC1(C)CCC[C@]2(C)[C@H]3C(=O)OCC3=CC[C@@H]12 [DRIMENIN] | – | – |
| inactive | inactive | inactive | Active | > 100 µM | 62.5 µM | 48.2 µM | – | – | CC1(C)CCC[C@]2(C)[C@@H](C=O)C(C=O)=CC[C@@H]12 [POLYGODIAL] | – | – |
